{
  "source": "ChEMBL document CHEMBL1138867",
  "about": "“Design, synthesis, potency, and cytoselectivity of anticancer agents derived by parallel synthesis from alpha-aminosuberic acid” (J Med Chem, 2006)",
  "key": {"[1]": {"assay": "Antiproliferative activity against human Mel FH cells", "type": "functional, cell-based", "method_in_brief": "(§1)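 Cells cultured in RPMI 1640 with 10% heat-inactivated FCS, 3 mM HEPES, 5% CO2, 37 °C; NFF are primary neonatal foreskin fibroblasts. Cells were seeded at 5 × 10^3/well and left to adhere overnight. They were exposed to compound for 24 h, then the medium was replaced and cells grown a further 72 h. Survival was read by SRB staining at 564 nm, giving IC50.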"}, "[2]": {"test_system": "NFF", "assay": "Selectivity index, IC50 for HeLa over IC50 for NFF cells", "type": "functional, Homo sapiens"}, "[3]": {"test_system": "NFF", "assay": "Selectivity index, IC50 for MM604 over IC50 for NFF cells", "type": "functional, Homo sapiens", "method_in_brief": "(§2)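 Selectivity index: IC50 for normal neonatal foreskin fibroblasts (NFF) relative to IC50 for each cancer line, both from the same survival assay. Cells grown in RPMI 1640 with 10% heat-inactivated FCS at 37 °C and 5% CO2, plated at 5 × 10^3 cells/well and left to adhere overnight. Compound exposure 24 h, then removed and cells regrown 72 h in fresh medium. Fixed with methylated spirits, stained with sulforhodamine B, read at 564 nm.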"}, "[4]": {"test_system": "NFF", "assay": "Selectivity index, IC50 for MM470 over IC50 for NFF cells", "type": "functional, Homo sapiens", "method_in_brief": "as §2"}, "[5]": {"test_system": "A2058", "assay": "Antiproliferative activity against human A2058 cells", "type": "functional, cell-based", "method_in_brief": "as §1"}, "[6]": {"test_system": "NFF", "assay": "Selectivity index, IC50 for Mel RM over IC50 for NFF cells", "type": "functional, Homo sapiens", "method_in_brief": "as §2"}, "[7]": {"assay": "Antiproliferative activity against human MM470 cells", "type": "functional, cell-based", "method_in_brief": "as §1"}, "[8]": {"assay": "Antiproliferative activity against human Mel RM cells", "type": "functional, cell-based", "method_in_brief": "as §1"}, "[9]": {"assay": "Antiproliferative activity against human LSP M2 cells", "type": "functional, cell-based", "method_in_brief": "as §1"}, "[10]": {"test_system": "NFF", "assay": "Antiproliferative activity against human NFF cells", "type": "functional, cell-based", "method_in_brief": "as §1"}, "[11]": {"test_system": "NFF", "assay": "Selectivity index, IC50 for MM329 over IC50 for NFF cells", "type": "functional, Homo sapiens", "method_in_brief": "as §2"}, "[12]": {"assay": "Antiproliferative activity against human D11 cells", "type": "functional, cell-based", "method_in_brief": "as §1"}, "[13]": {"assay": "Antiproliferative activity against human MM229 cells", "type": "functional, cell-based", "method_in_brief": "as §1"}, "[14]": {"test_system": "HeLa", "assay": "Antiproliferative activity against human HeLa cells", "type": "functional, cell-based", "method_in_brief": "as §1"}, "[15]": {"test_system": "NFF", "assay": "Selectivity index, IC50 for D17 over IC50 for NFF cells", "type": "functional, Homo sapiens"}, "[16]": {"test_system": "NFF", "assay": "Selectivity index, IC50 for D14 over IC50 for NFF cells", "type": "functional, Homo sapiens"}, "[17]": {"assay": "Antiproliferative activity against human MM604 cells", "type": "functional, cell-based", "method_in_brief": "as §1"}, "[18]": {"test_system": "NFF", "assay": "Selectivity index, IC50 for Mel FH over IC50 for NFF cells", "type": "functional, Homo sapiens", "method_in_brief": "as §2"}, "[19]": {"test_system": "NFF", "assay": "Selectivity index, IC50 for A2058 over IC50 for NFF cells", "type": "functional, Homo sapiens"}, "[20]": {"test_system": "MM96L", "assay": "Antiproliferative activity against human MM96L cells", "type": "functional, cell-based", "method_in_brief": "as §1"}, "[21]": {"test_system": "DO4", "assay": "Antiproliferative activity against human DO4 cells", "type": "functional, cell-based", "method_in_brief": "as §1"}, "[22]": {"test_system": "NFF", "assay": "Selectivity index, IC50 for AO7 RM over IC50 for NFF cells", "type": "functional, Homo sapiens"}, "[23]": {"test_system": "NFF", "assay": "Selectivity index, IC50 for AF6 over IC50 for NFF cells", "type": "functional, Homo sapiens"}, "[24]": {"test_system": "NFF", "assay": "Selectivity index, IC50 for LSP M2 over IC50 for NFF cells", "type": "functional, Homo sapiens", "method_in_brief": "as §2"}, "[25]": {"test_system": "NFF", "assay": "Selectivity index, IC50 for D11 over IC50 for NFF cells", "type": "functional, Homo sapiens"}, "[26]": {"assay": "Antiproliferative activity against human AO7 RM cells", "type": "functional, cell-based", "method_in_brief": "as §1"}, "[27]": {"assay": "Antiproliferative activity against human D17 cells", "type": "functional, cell-based", "method_in_brief": "as §1"}, "[28]": {"test_system": "SK-MEL-28", "assay": "Antiproliferative activity against human SK-Mel-28 cells", "type": "functional, cell-based", "method_in_brief": "as §1"}, "[29]": {"test_system": "NFF", "assay": "Selectivity index, IC50 for MM229 over IC50 for NFF cells", "type": "functional, Homo sapiens", "method_in_brief": "as §2"}, "[30]": {"test_system": "NFF", "assay": "Selectivity index, IC50 for DO4 over IC50 for NFF cells", "type": "functional, Homo sapiens"}, "[31]": {"assay": "Antiproliferative activity against human D14 cells", "type": "functional, cell-based", "method_in_brief": "as §1"}, "[32]": {"test_system": "MM96L", "assay": "Induction of histone H4 acetylation in human MM96L cells", "type": "functional, cell-based", "method_in_brief": "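MM96L melanoma cells were exposed for 8 h to 0.05, 0.5 or 5 µg/mL compound, with DMSO vehicle and untreated controls. Histones were extracted and resolved by TAU gel electrophoresis to separate non-, mono-, di-, tri- and tetra-acetylated histone H4.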"}, "[33]": {"assay": "Antiproliferative activity against human MM329 cells", "type": "functional, cell-based", "method_in_brief": "as §1"}, "[34]": {"assay": "Antiproliferative activity against human AF6 cells", "type": "functional, cell-based", "method_in_brief": "as §1"}},
  "data": [
    {"smiles": "CN(C)c1ccc(C(=O)NC(CCCCCC(=O)NO)C(=O)NCc2ccccc2)cc1", "note": "(centres undefined)", "values": [
      {"measurement": "IC50", "setting": "[1]", "result": 80, "unit": "nM"},
      {"measurement": "Ratio IC50", "setting": "[2]", "result": 9.7},
      {"measurement": "Ratio IC50", "setting": "[3]", "result": 87},
      {"measurement": "Ratio IC50", "setting": "[4]", "result": 9.7},
      {"measurement": "IC50", "setting": "[5]", "result": 100, "unit": "nM"},
      {"measurement": "Ratio IC50", "setting": "[6]", "result": 0.9},
      {"measurement": "IC50", "setting": "[7]", "result": 90, "unit": "nM"},
      {"measurement": "IC50", "setting": "[8]", "result": 950, "unit": "nM"},
      {"measurement": "IC50", "setting": "[9]", "result": 450, "unit": "nM"},
      {"measurement": "IC50", "setting": "[10]", "result": 870, "unit": "nM"},
      {"measurement": "Ratio IC50", "setting": "[11]", "result": 14.5},
      {"measurement": "IC50", "setting": "[12]", "result": 300, "unit": "nM"},
      {"measurement": "IC50", "setting": "[13]", "result": 600, "unit": "nM"},
      {"measurement": "IC50", "setting": "[14]", "result": 90, "unit": "nM"},
      {"measurement": "Ratio IC50", "setting": "[15]", "result": 14.5},
      {"measurement": "Ratio IC50", "setting": "[16]", "result": 3.3},
      {"measurement": "IC50", "setting": "[17]", "result": 10, "unit": "nM"},
      {"measurement": "Ratio IC50", "setting": "[18]", "result": 10.9},
      {"measurement": "Ratio IC50", "setting": "[19]", "result": 8.7},
      {"measurement": "IC50", "setting": "[20]", "result": 130, "unit": "nM"},
      {"measurement": "IC50", "setting": "[21]", "result": 120, "unit": "nM"},
      {"measurement": "Ratio IC50", "setting": "[22]", "result": 4.8},
      {"measurement": "Ratio IC50", "setting": "[23]", "result": 2.9},
      {"measurement": "Ratio IC50", "setting": "[24]", "result": 1.9},
      {"measurement": "Ratio IC50", "setting": "[25]", "result": 2.9},
      {"measurement": "IC50", "setting": "[26]", "result": 180, "unit": "nM"},
      {"measurement": "IC50", "setting": "[27]", "result": 60, "unit": "nM"},
      {"measurement": "IC50", "setting": "[28]", "result": 60, "unit": "nM"},
      {"measurement": "Ratio IC50", "setting": "[29]", "result": 1.5},
      {"measurement": "Ratio IC50", "setting": "[30]", "result": 7.3},
      {"measurement": "IC50", "setting": "[31]", "result": 260, "unit": "nM"},
      {"measurement": "Activity", "setting": "[32]", "result": "Dose-dependent effect"},
      {"measurement": "IC50", "setting": "[33]", "result": 60, "unit": "nM"},
      {"measurement": "IC50", "setting": "[34]", "result": 300, "unit": "nM"}
    ]}
  ]
}
